Experimental data as given in ChEMBL document CHEMBL1268810, “'Click' assembly of selective inhibitors for MAO-A” (Bioorg Med Chem Lett, 2010).

What was measured:
[1] = Selectivity ratio, ratio of IC50 for MAOB to IC50 for MAOA
[2] = target: T1, Amine oxidase [flavin-containing] A (Homo sapiens, UniProt P21397); assay: Inhibition of MAOA by spectrofluorimetry
T1 sequence (P21397 whole entry): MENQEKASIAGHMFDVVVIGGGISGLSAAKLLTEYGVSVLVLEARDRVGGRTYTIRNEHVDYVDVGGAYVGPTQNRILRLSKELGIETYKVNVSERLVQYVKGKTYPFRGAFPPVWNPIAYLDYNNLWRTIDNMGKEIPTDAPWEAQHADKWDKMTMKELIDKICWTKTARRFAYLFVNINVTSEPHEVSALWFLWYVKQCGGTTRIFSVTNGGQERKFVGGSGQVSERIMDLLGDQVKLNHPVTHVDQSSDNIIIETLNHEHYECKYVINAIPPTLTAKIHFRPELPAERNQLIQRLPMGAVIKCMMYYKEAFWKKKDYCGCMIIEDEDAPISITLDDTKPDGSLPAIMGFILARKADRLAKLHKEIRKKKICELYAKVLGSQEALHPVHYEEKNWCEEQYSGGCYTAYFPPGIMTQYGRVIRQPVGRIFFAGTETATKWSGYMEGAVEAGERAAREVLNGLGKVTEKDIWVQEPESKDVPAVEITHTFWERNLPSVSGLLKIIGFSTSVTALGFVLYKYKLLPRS
Summary of the method: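 Fluorescence-based microplate assay for MAO-A and MAO-B inhibition, following the group's earlier reported method. Click reaction mixtures, made with CuSO4 and sodium ascorbate in t-BuOH/H2O (1:1) over 24 h, were diluted into 96-well plates from 0 to 100 μM. Fluorescence was read at λex 360 nm and λem 460 nm.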

[3] = target: T2, Amine oxidase [flavin-containing] B (Homo sapiens, UniProt P27338); assay: Inhibition of MAOB by spectrofluorimetry
T2 sequence (P27338 whole entry): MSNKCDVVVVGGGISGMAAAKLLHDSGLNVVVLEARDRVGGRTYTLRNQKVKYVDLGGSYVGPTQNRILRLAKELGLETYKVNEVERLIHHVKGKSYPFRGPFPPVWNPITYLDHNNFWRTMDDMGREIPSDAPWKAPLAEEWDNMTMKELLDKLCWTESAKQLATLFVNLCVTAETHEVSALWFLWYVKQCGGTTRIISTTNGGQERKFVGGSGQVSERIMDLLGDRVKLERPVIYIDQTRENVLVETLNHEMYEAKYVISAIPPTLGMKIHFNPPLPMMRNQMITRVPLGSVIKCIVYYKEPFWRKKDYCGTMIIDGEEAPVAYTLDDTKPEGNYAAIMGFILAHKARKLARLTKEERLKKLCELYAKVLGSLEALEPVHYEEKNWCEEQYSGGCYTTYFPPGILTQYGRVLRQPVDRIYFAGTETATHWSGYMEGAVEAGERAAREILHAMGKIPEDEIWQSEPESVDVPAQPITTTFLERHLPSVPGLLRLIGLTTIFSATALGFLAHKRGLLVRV

Structure (SMILES) | Ratio IC50 [1] | IC50 [2] [µM] | IC50 [3] [µM]
NCc1cn(-c2ccc(C(=O)O)cc2)nn1 | 2.89 | 19.6 | 56.9
NCc1cn(-c2ccccc2)nn1 | 526 | 0.97 | 511
NCc1cn(-c2ccncc2)nn1 | 140 | 0.83 | 116
NCc1cn(-c2cccc(C(=O)O)c2)nn1 | 0.95 | 50.7 | 62.1
